Compound activity deposited in PubChem by several laboratories.
Apaf-1 inh = inhibitors of human Apaf-1 apoptosome, primary screen, biochemical, DEVD-Rh110 fluorescence, uHTS. Apoptotic protease-activating factor 1 (Homo sapiens), O14727. reconstituted apoptosome caspase-3 activity. inhibition, % at 20 µM. 330,000 tested, 0.71% active. AID 489030, 2010; active = inhibition of at least 40% at 20 µM
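Medium: Hepes buffer, pH 7.5 / System: biochemical Apaf-1 apoptosome reconstitution / Measured by: Rh110 fluorescence, excitation 480 nm, emission 540 nm / Times: compound with Apaf-1, dATP, procaspase-3 30 min, then 50 min reaction, room temperature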
ZTA counter = counter-screen for EBNA-1 inhibitors: inhibitors of Epstein-Barr virus ZTA | ZTA-DNA binding, fluorescence polarization | inhibition, % at 11 µM | 320,000 tested, 0.15% active | AID 2234; in the data active = inhibition above about 33%
procasp7 counter = procaspase-7 activators, primary screen, counter-screen for procaspase-3 activator project, biochemical, absorbance, HTS, human; activation, % at 8.5 µM; AID 463210, 2010; recombinant procaspase-7, Ac-DEVD-pNA absorbance 405 nm; D23A/D198A/D206A triple mutant, cannot self-cleave; scale: DMSO 0, 5 µM enzyme 100; 330,000 tested, 0.093% active;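 active = percent activation above the screen-wide mean plus 3 SD, cut at about 25% in these data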
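buffer or medium = Zinc-free HEPES/NaCl buffer, pH 7.4 | material = Procaspase-7 triple mutant (PC-7 D3A) | input = 2 µM procaspase-7 mutant as dispensed | signal = Epi-absorbance of released pNA at 405 nm, two timepoints | timing = 1 h preincubation, 2 h reaction | replicates = singlicate compound testing | evaluation = % activation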
proCasp3 act = activators of human procaspase-3 D3A mutant, primary screen, biochemical, absorbance, PC-3 D3A mutant, single concentration | Caspase-3 (Homo sapiens), P42574 | recombinant procaspase-3 D3A, Ac-DEVD-pNA absorbance 405 nm | activation, % at 8.5 µM | 330,000 tested, 0.11% active | AID 463141, 2010;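 active = activation above the mean of all tested compounds plus 3 SD, cut at about 21% in these data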
Target sequence (P42574 whole entry D9A/D28A/D175A): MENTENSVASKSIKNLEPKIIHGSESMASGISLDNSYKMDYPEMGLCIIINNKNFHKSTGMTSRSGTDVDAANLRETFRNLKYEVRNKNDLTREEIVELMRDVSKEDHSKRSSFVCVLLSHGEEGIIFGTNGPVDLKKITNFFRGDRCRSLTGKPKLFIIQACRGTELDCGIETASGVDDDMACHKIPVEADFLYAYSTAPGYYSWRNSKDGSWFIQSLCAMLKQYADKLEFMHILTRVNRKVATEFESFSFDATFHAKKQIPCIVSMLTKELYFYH
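Assay system: Autoprocessing-dead procaspase-3 D3A mutant enzyme; also added: Ac-DEVD-pNA; doses: one concentration, 8.5 µM nominal, 0.8% DMSO; times: 1 h compound preincubation, 2 h substrate hydrolysis at 25 °C; technique: 405 nm absorbance of p-nitroaniline, reads at 0 and 120 min; measure: % activation between DMSO and enzyme-spiked controls; repeats: single replicate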
GSTO1 counter = inhibitors of recombinant GSTO1, primary screen, counter-screen for RBBP9 inhibitor project, biochemical, fluorescence polarization; Glutathione S-transferase omega-1 (Homo sapiens), P78417; activity-based probe fluorescence polarization; inhibition, % at 5.96 µM; 300,000 tested, 1.1% active;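 active = inhibition above the campaign mean inhibition plus 3 SD, cut at about 35% in these data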
Target sequence (P78417 whole entry, looked up): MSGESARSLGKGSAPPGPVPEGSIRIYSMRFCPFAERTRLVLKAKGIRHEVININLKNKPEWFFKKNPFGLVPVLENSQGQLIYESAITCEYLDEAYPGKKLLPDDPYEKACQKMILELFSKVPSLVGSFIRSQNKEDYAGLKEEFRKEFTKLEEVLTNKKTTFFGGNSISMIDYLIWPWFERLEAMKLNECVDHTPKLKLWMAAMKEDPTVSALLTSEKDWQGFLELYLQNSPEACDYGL
EBNA-1 inhibitor = EBNA-1 DNA-binding inhibitors, primary screen, biochemical, fluorescence polarization; inhibition, % at 14.8 µM; 300,000 tested, 0.34% active; AID 1950, 2009; in the data active = inhibition above about 28%
Numbers stand for hits; – = inactive; · = no result given. The list is not random: actives were taken first. Their share in the collection is about 1.8%.

SMILES | Apaf-1 inh | ZTA counter | procasp7 counter | proCasp3 act | GSTO1 counter | EBNA-1 inhibitor
CC1=CC(=Nc2c(C)n(C)n(-c3ccccc3)c2=O)C=C(C)C1=O | – | – | – | – | 50.5 | –
COCCn1c(SCC(=O)Nc2cc(C(C)(C)C)nn2-c2ccccc2)nc2ccccc2c1=O | – | – | – | – | – | –
CCOc1ccc(CN2C(=O)c3ccccc3C2C(=O)NC(C)CC)cc1OC (configuration not stated) | – | – | – | – | – | –
CCCC1=NN2C(=N)/C(=C\c3ccc(SCc4ccco4)o3)C(=O)N=C2S1 | – | 61 | – | – | – | 50
COc1cccc(C(=O)Nc2ccc3nc(N4CCN(c5ncccn5)CC4)cc(C)c3c2)c1OC | – | – | – | – | 37.3 | –
COc1cccc(NC2=C(NCCO)C(=O)c3ccccc3C2=O)c1 | – | – | – | – | – | –
Cc1ccc2oc(-c3ccccc3C(=O)O)cc(=O)c2c1 | – | – | – | – | – | –
CCC(=O)N(Cc1cc(=O)[nH]c2ccccc12)c1ccccc1 | – | – | – | – | – | –
CC(C(=O)Nc1ccc(S(=O)(=O)N2CCCC2)cc1)N1CCCC(C(N)=O)C1 (configuration not stated) | – | · | · | · | · | ·
O=C1N=C(N2C=CC(=C3C=CNC=C3)C=C2)/C(=C/N=NC(=O)c2ccccc2O)S1 | – | – | – | – | – | –
CCc1ccc(/C=C2/SC(=S)N(CCC(=O)NCCCN3CCOCC3)C2=O)cc1 | – | – | – | – | – | –
CN1CCN(c2cc(N3CCN(C(=O)c4ccco4)CC3)c3c4c(onc24)-c2ccccc2C3=O)CC1 | 82 | – | – | – | – | –
O=C(NNC(=O)c1cccnc1)NC1CCCCC1 | – | – | – | – | – | –
C=CCC[C@H](Cc1ccc(F)cc1)C(=O)OC[C@H]1CCCN1C(=O)[C@@H](CC=C)CC(=O)NCCO | – | · | – | – | · | ·
CCN(CC)C(=O)[C@H]1C[C@H](CC(=O)NCCC2=CCCCC2)C(=O)N2CCc3c([nH]c4ccc(Cl)cc34)[C@]12C | – | · | – | – | · | ·
CCc1ccccc1N1CSC2=C(C#N)C(c3cc(OC)c(OC)cc3OC)CC(=O)N2C1 (configuration not stated) | 43.4 | – | – | – | – | –
Cc1ccc(SCc2cc(=O)n(C)[nH]2)cc1 | – | – | – | – | 53 | –
CC(c1ccco1)N(C(=O)c1ccccc1NS(=O)(=O)c1ccc(Cl)c([N+](=O)[O-])c1)c1ccccn1 (configuration not stated) | – | – | – | – | 54 | –
O=C(Oc1ccccc1O)c1cccc2ccccc12 | – | – | – | – | 58.9 | –
CCC1(C)NC(=O)N(CC(=O)N2CCC(Cc3ccccc3)CC2)C1=O (configuration not stated) | 58.3 | – | – | – | · | ·
O=C(CN1C(=O)CCOc2ccccc21)Nc1ccc(Cl)c(S(=O)(=O)N2CCOCC2)c1 | – | – | – | – | · | ·
COc1ccc(S(=O)(=O)Nc2cccc3c2O[C@H](CN(C)Cc2ccccc2)[C@@H](C)CN([C@H](C)CO)C3=O)cc1 | 53 | · | – | – | · | ·
Cc1ccc(OC(=O)c2sc(Cl)nc2C)cc1C | – | – | – | – | 35 | –
O=c1[nH]cc(N=Cc2cc(Cl)cc(Cl)c2O)c(=O)[nH]1 | – | – | – | – | 42 | –
CC1=C(C#N)C(=O)N(C2CCS(=O)(=O)C2)C(=O)/C1=C\c1ccc(C)o1 (configuration not stated) | – | – | – | – | 36 | –
SMILES | Apaf-1 inh | ZTA counter | procasp7 counter | proCasp3 act | GSTO1 counter | EBNA-1 inhibitor
CC(=O)Nc1ccc(N2CCc3c(C)c(C#N)c4nc5ccccc5n4c32)cc1 | – | – | 89.6 | 64.9 | – | –
COc1ccc(N2Cc3ccc(C(=O)N/N=C\c4ccc(O)cc4O)cc3C2)cc1 | – | – | – | – | – | –
Cc1nnc(N/N=C/c2ccco2)n1N | – | – | – | – | 38.3 | –
O=C(O)c1cc(Cl)ccc1-c1ccc(/C=C/c2cc(C(F)(F)F)[nH]c(=O)n2)o1 | – | 53 | – | – | – | 43
O=C(NCCN1CCOCC1)c1ccncc1 | – | – | – | – | – | –
CC(C)CCC(C)NC(=O)CN1C(=O)NC(C)(c2ccc3ccccc3c2)C1=O (configuration not stated) | – | – | – | – | – | –
CC(=O)Oc1cccc(C2C3=C(CC(C)(C)CC3=O)Nc3ccccc3N2C(C)=O)c1 (configuration not stated) | – | – | – | – | – | –
O=C(COC(=O)c1ccccc1Sc1ccc(C(F)(F)F)cc1[N+](=O)[O-])NC(=O)NC1CCCC1 | 40.4 | – | – | – | – | –
CC1CCN(C(=O)COC(=O)c2ccc([N+](=O)[O-])o2)CC1 | – | · | – | – | · | ·
CC(=O)C1=C(c2ccccc2)NC(=O)NC1c1ccc(O)c(O)c1 (configuration not stated) | – | – | – | – | 37 | –
O=C(CNS(=O)(=O)c1ccccc1)OCC(=O)c1c[nH]c2ccccc12 | – | – | – | – | · | ·
CN(C1=C(NC(=O)c2ccccc2)C(=O)c2ccccc2C1=O)C1CCS(=O)(=O)C1 (configuration not stated) | 88.2 | – | – | – | 75.5 | –
O=C(CC(Sc1ccc(Br)cc1)C(=O)O)c1ccc(F)cc1 (configuration not stated) | – | – | – | – | – | –
Cc1cc(C)cc(NC(=O)/C(C#N)=C/c2cn(CC(=O)NCc3ccco3)c3ccccc23)c1 | – | – | – | – | – | 40
COc1ccc2cc1Oc1ccc(cc1)CC1c3c(cc(OC)c4c3Oc3cc5c(cc3O4)CCNC5C2)CCN1C (configuration not stated) | 41 | – | – | – | – | –
O=S(=O)(Nc1ccc(O)c2ccccc12)c1ccc(Br)cc1 | 57 | – | – | – | 61 | –
Cc1ccc(C(=O)CSc2nnc(COc3ccccc3)o2)cc1 | – | – | – | – | 37.1 | –
CN(C)c1ccc(NC(=O)N2CCOCC2)cc1 | – | 62 | – | – | – | 50
COc1ccc(C(=O)N/C(=C/c2cccc3ccccc23)C(=O)NCCc2c[nH]c3ccccc23)cc1OC | – | – | – | – | – | 112.6
